Assay results: article PMC2931272 (Antiviral chemistry & chemotherapy, 2009)

Legend:
[1] = Visual cytotoxicity in uninfected HFF's used in plaque reduction assays; type: cell-based; conditions: human, uninfected human foreskin fibroblasts (HFF)
[2] = Cytotoxicity by neutral red assay in HFF; type: cell-based; conditions: human, human foreskin fibroblasts (HFF)
[3] = Kinetics of hydrolysis at pH 7.0; type: physicochemical; conditions: phosphate buffer
[4] = Stability of prodrug / conversion to cyclopropavir in mouse plasma; type: in vitro ADME; conditions: for First order rate constant of conversion to cyclopropavir (5) / half live of conversion to cyclopropavir (5): 50 μM
In short: (§1)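 Blood was drawn by cardiac puncture from anaesthetised male Swiss-Webster mice into EDTA(K3) and iced; plasma was spun 10 min at 1100 × G, 4°C. Blood or plasma was spiked from a DMSO stock to a 50 μM final and held at 0°C (ice water) or 37°C. A no-incubation control was processed straight after spiking. Timed aliquots were frozen (blood first spun 2200 × G, 5 min, 4°C). Prodrug and parent were measured by HPLC, UV.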

[5] = Stability of prodrug / conversion to cyclopropavir in mouse whole blood; type: in vitro ADME; conditions: for First order rate constant of conversion to cyclopropavir (5) / half live of conversion to cyclopropavir (5): 50 μM
In short: as §1

[6] = Pharmacokinetics after IV bolus dosing of prodrug; type: in vivo; conditions: mice, IV 24.6 mg/kg prodrug
[7] = pH 7.08, 37 °C; cited from earlier work
[8] = analyte prodrug (6), two compartments model

Which results are given for `CC(C)[C@H](N)C(=O)OCC1(CO)C/C1=C/n1cnc2c(=O)[nH]c(N)nc21.Cl` (mixture of isomers) [Valcyclopropavir (6), (Z)-9-{[2-Hydroxymethyl-2-(L-valyloxymethyl)cyclopropylidene]methyl}guanine Hydrochloride]?
CC50 [1]: > 100 µM; CC50 [2]: > 300 µM; half-life at 2.25 mM [3]: 22.5 h; First order rate constant of conversion to cyclopropavir (5) ([4]; 0°C): 0.0010 min.^−1; half live of conversion to cyclopropavir (5) ([4]; 0°C): 727 min; First order rate constant of conversion to cyclopropavir (5) ([4]; 37°C): 0.0172 min.^−1; half live of conversion to cyclopropavir (5) ([4]; 37°C): 40.4 min; conversion of valcyclopropavir (6) to cyclopropavir (5), no incubation ([4]; processed immediately after spiking): 3.7%; half-life at 50 μM ([5]; male, Swiss-Webster, mouse, whole blood): 22 h; First order rate constant of conversion to cyclopropavir (5) ([5]; mouse whole blood, 0°C): 0.0005 min.^−1; half live of conversion to cyclopropavir (5) ([5]; mouse whole blood, 0°C): 1310 min; First order rate constant of conversion to cyclopropavir (5) ([5]; mouse whole blood, 37°C): 0.0087 min.^−1; half live of conversion to cyclopropavir (5) ([5]; mouse whole blood, 37°C): 80 min; conversion of valcyclopropavir (6) to cyclopropavir (5), no incubation ([5]; mouse whole blood, processed immediately after spiking): 9.0%; Rate constant of distribution phase, α [6, 8]: 0.25 min.^−1; Rate constant of elimination phase, β [6, 8]: 0.00263 min.^−1; Volume of main compartment, V [6, 8]: 0.0753 L/kg; AUC ([6]; male, Swiss-Webster, mouse, plasma, iv, 24.6 mg/kg, Area under the curve, AUC, analyte prodrug (6), single compartment first order elimination model): 1020 ng·h/mL; clearance ([6]; male, Swiss-Webster, mouse, plasma, iv, 24.6 mg/kg, Clearance (Cl), analyte prodrug (6), single compartment first order elimination model): 402 mL/min; half-life ([6]; male, Swiss-Webster, mouse, plasma, iv, 24.6 mg/kg, Half-life, T1/2, analyte prodrug (6), single compartment first order elimination model): 2.68 h

For `Nc1nc2c(ncn2/C=C2/CC2(CO)CO)c(=O)[nH]1` [Cyclopropavir (5)], which CC50 [1] is on record?
The CC50 was greater than 100 µM.

And the CC50 [2]?
The CC50 was greater than 380 µM.

Which results are given for `Nc1nc(O)c2ncn(COC(CO)CO)c2n1` [Ganciclovir, reference compound]?
CC50 [1]: > 100 µM; CC50 [2]: > 100 µM

For `CC(C)[C@H](N)C(=O)OCC(CO)OCn1cnc2c(=O)nc(N)[nH]c21` (stereo partly shown) [valganciclovir (2)], which half-life of hydrolysis [7] is on record?
The half-life of hydrolysis was 11 h.
